The M2OR odorant receptor database
Where a chain is given by its changes, count along the chain named.

Tests used:
Settings in all cases: stereoisomer not certain
OR8D2 (Homo sapiens) = biological target: T1, OR8D2 (Homo sapiens) (UniProt Q9GZM6)
T1 sequence (whole entry): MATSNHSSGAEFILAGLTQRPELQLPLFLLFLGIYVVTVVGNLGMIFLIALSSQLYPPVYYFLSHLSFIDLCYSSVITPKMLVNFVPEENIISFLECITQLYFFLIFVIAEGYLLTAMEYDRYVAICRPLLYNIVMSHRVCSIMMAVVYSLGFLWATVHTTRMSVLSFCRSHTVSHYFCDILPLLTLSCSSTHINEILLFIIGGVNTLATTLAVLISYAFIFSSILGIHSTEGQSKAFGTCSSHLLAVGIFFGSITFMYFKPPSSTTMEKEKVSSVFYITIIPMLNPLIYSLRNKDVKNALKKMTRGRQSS
Summary of the method: (§1)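 Whether a receptor–molecule pair is responsive (active) rests on the original authors' judgment that its measured signal was statistically different from baseline. Pairs without that judgment are non-responsive (inactive). Sources used varied assay methods, commonly transient luciferase assays in mammalian cell lines.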

OR8D4 (Homo sapiens) = biological target: T2, OR8D4 (Homo sapiens) (UniProt Q8NGM9)
T2 sequence (whole entry): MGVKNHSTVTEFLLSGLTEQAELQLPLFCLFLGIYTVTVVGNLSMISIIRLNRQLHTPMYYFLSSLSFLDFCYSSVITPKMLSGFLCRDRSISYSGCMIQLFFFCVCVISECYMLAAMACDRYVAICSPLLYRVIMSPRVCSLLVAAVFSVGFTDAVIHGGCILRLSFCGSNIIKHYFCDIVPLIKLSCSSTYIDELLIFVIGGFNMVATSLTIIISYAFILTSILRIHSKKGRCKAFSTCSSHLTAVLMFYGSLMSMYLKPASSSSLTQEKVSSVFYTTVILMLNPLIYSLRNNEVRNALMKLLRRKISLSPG
Summary of the method: as §1

OR8D4 C120Y R133K = system: T3, OR8D4 C120Y R133K
T3 sequence (whole entry): T2 sequence (whole entry) with C120Y, R133K
Summary of the method: as §1

OR8G1 (Homo sapiens) = biological target: T4, OR8G1 (Homo sapiens) (UniProt Q15617)
T4 sequence (whole entry): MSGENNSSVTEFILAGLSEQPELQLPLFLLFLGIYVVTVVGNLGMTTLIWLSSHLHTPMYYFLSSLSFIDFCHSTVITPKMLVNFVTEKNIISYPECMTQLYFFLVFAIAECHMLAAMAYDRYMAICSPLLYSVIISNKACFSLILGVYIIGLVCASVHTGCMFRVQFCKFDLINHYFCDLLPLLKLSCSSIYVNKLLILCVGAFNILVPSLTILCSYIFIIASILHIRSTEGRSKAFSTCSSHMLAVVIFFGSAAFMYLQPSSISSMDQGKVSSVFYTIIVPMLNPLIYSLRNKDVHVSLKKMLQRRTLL
Summary of the method: as §1

OR8G5 (Homo sapiens) = biological target: T5, OR8G5 (Homo sapiens) (UniProt Q8NG78)
T5 sequence (whole entry): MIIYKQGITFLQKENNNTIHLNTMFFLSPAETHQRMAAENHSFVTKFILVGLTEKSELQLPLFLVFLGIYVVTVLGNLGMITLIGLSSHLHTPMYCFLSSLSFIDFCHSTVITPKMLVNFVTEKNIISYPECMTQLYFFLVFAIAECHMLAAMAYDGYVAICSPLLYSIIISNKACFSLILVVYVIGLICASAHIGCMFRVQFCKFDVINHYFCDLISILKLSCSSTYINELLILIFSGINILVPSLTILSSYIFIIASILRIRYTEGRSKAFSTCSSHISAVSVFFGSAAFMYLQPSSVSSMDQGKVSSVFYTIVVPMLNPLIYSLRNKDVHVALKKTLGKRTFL
Summary of the method: as §1

OR8H1 (Homo sapiens) = biological target: T6, OR8H1 (Homo sapiens) (UniProt Q8NGG4)
T6 sequence (whole entry): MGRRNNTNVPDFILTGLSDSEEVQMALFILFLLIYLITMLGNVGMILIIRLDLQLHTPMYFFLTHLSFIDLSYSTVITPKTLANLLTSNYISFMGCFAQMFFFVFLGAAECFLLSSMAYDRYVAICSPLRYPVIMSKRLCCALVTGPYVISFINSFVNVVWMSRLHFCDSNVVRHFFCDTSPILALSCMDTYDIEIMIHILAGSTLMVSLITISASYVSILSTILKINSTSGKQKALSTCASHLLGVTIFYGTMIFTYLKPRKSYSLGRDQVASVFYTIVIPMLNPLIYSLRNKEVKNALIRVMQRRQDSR
Summary of the method: as §1

OR8H2 (Homo sapiens) = biological target: T7, OR8H2 (Homo sapiens) (UniProt Q8N162)
T7 sequence (whole entry): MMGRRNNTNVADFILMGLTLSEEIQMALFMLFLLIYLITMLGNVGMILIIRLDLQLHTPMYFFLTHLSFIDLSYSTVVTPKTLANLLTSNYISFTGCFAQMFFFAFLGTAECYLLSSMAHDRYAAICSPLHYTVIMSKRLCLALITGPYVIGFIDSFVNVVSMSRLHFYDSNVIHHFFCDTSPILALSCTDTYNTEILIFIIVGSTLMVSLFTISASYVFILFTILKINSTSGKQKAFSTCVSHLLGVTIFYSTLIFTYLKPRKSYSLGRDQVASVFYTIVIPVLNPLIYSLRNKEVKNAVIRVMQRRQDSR
Summary of the method: as §1

OR8H2 H120Y Y169C V284M = system: T8, OR8H2 H120Y Y169C V284M
T8 sequence (whole entry): T7 sequence (whole entry) with H120Y, Y169C, V284M
Summary of the method: as §1

OR8H3 (Homo sapiens) = biological target: T9, OR8H3 (Homo sapiens) (UniProt Q8N146)
T9 sequence (whole entry): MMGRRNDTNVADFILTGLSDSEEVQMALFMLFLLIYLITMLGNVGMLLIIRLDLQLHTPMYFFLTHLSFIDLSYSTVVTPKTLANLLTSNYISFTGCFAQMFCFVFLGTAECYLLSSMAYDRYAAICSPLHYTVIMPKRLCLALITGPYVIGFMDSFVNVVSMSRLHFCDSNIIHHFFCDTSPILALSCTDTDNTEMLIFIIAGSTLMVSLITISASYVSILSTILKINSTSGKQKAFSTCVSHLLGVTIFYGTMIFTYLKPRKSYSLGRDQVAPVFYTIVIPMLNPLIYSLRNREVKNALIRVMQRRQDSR
Summary of the method: as §1

OR8H3 = system: T10, OR8H3
T10 sequence (whole entry): T9 sequence (whole entry) with P137S
Summary of the method: as §1

Measured: odorant receptor agonist call;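 further: active if original authors judged signal statistically different from baseline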

CCCC(S)CCOC(C)=O (centres undefined)
inactive: all assays above

CC(CO)CS (centres undefined)
not listed: OR8D4 C120Y R133K | OR8H2 H120Y Y169C V284M | OR8H3
inactive: all other assays above

CC1=C(O)C(=O)C(C)O1 (centres undefined)
inactive: all assays above

CC(=O)c1c(C)c([N+](=O)[O-])c(C(C)(C)C)c([N+](=O)[O-])c1C
not listed: OR8D4 C120Y R133K | OR8H2 H120Y Y169C V284M | OR8H3
inactive: all other assays above

CC1=NC(C)C(C)S1 (centres undefined)
inactive: all assays above

CCC(S)C(C)CO (centres undefined)
not listed: OR8D4 C120Y R133K | OR8H2 H120Y Y169C V284M | OR8H3
inactive: all other assays above

CCC1OC(=O)C(O)=C1C (centres undefined)
inactive: all assays above

Cc1cnc(C)c(C)n1
inactive: all assays above

CCCCC(S)C(C)CO (centres undefined)
not listed: OR8D4 C120Y R133K | OR8H2 H120Y Y169C V284M | OR8H3
inactive: all other assays above

CCCCCC(=O)C(C)C(C)=O (centres undefined)
not listed: OR8D4 C120Y R133K | OR8H2 H120Y Y169C V284M | OR8H3
inactive: all other assays above

CCCCCCC=CCCC=O
inactive: all assays above

CC1=C(O)C(=O)OC1C (centres undefined)
inactive: all assays above

CCCCCC(S)C(C)CO (centres undefined)
not listed: OR8D4 C120Y R133K | OR8H2 H120Y Y169C V284M | OR8H3
inactive: all other assays above

CC1CCCCCCCCCCCCC(=O)C1 (centres undefined)
not listed: OR8D4 C120Y R133K | OR8H2 H120Y Y169C V284M | OR8H3
inactive: all other assays above

CCC1OC(C)=C(O)C1=O (centres undefined)
inactive: all assays above
